# Assay outcomes as filed in PubChem.
# Beta2AR agonist – activates human beta-2 adrenergic receptor causing internalization | P07550 | Am2.2-beta2AR cells, FAP receptor internalization, flow cytometry | response, % (no concentration beside the values) | 340,000 compounds, 0.43% hits | AID 504454;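 active means response above a set limit, near 3 SD of response in nonfluorescent compounds, cut at about 42% in these data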
# APJ ag – APJ receptor agonism. CHO-K1 APJ PathHunter beta-arrestin, luminescence; 0% DMSO wells, 100% apelin. activation, % at 20 µM. 330,000 compounds, 0.11% hits. AID 2520;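 active means activation more than six SD over the plate average, tested at 20 µM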;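 further: 0% = DMSO alone and 100% = apelin-13 at 10 nM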
#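 Incubation: overnight seeding, 90 min compound at 25 °C, 1 h detection; test system: PathHunter CHO-K1 APJ (AGTRL-1) beta-arrestin reporter cells; amount: 1000 cells/well; doses: one dose, 20 µM compound, 1% DMSO; measured by: beta-gal luminescence; measure: agonist-driven arrestin binding to APJ; benchmarks: negative DMSO alone, positive Apelin-13 at 10 nM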
# CCR6 antagonist – antagonists of human CCR6 receptor; 340,000 compounds, 0.49% hits; inhibition, % at 20 µM; P51684; CHO-K1 CCR6 PathHunter beta-arrestin, luminescence, CCL20-stimulated;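 active means compounds whose inhibition of the agonist-driven luminescence signal at 20 µM reaches about 50%, limit read from the data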;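 further: cells stimulated with CCL20 at 14 nM final; plate controls were DMSO with CCL20 for no effect and DMSO without agonist for full effect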
# Target sequence (P51684 whole entry, looked up): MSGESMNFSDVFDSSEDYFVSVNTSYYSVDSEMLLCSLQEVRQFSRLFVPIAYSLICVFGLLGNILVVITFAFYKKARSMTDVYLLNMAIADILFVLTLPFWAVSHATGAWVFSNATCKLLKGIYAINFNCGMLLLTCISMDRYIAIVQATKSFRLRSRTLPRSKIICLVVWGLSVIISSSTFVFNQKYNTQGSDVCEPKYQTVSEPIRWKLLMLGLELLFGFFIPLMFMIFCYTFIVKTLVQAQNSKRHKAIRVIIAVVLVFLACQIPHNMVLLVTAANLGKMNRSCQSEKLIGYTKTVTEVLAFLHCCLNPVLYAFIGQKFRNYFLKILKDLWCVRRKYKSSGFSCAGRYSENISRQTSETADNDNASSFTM
# EBI2 block – EBI2 (human) antagonism. AID 651636. inhibition, % at 5 µM. EBI2 beta-arrestin recruitment, luminescence, 7a,25-OHC stimulated. 360,000 compounds, 0.81% hits. P32249; in the data active means inhibition above about 38%;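 further: enzyme fragment complementation signal reports receptor beta-arrestin coupling in cells; 0% = agonist plus DMSO wells and 100% = wells without agonist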
# CXCR6 block – blocks human CXCR6 beta-arrestin recruitment; O00574; AID 602244; CHO-K1 PathHunter CXCR6 beta-arrestin, luminescence; inhibition, % at 20 µM; 360,000 compounds, 0.36% hits; in the data active means inhibition above about 34%, passing the limit was not always enough;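 further: antagonist mode with CXCL16 agonist at 10 nM final; 0% = 10 nM CXCL16 with DMSO and 100% = unstimulated wells without agonist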
# Target sequence (O00574 whole entry, looked up): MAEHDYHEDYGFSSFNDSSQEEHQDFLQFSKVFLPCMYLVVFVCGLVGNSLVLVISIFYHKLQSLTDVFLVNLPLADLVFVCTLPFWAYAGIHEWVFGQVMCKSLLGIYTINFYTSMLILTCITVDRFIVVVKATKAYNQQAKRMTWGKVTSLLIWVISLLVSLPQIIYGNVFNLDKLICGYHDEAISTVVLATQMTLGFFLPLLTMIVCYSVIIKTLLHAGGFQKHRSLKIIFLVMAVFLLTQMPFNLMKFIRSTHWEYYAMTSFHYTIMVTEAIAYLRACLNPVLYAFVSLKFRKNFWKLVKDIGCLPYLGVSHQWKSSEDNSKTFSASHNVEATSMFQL
# APJ antagonist – APJ receptor antagonism; P35414; CHO-K1 APJ beta-arrestin complementation, luminescence; inhibition, % at 20 µM; 330,000 compounds, 0.32% hits;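 active means inhibition above about 40% at 20 µM, limit read from the data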;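 further: cells challenged with 10 nM apelin-13 agonist together with compound; plate controls were apelin-13 plus DMSO wells for no effect and DMSO wells lacking apelin-13 for full effect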
# B2AR ag CP1 – activates human beta-2 adrenergic receptor | shares compounds with Beta2AR agonist | Am2.2-beta2AR cells, FAP surface receptor, flow cytometry; stronger effect = lower value | percent response (surface receptor), % at 10 µM | 1,100 compounds, 25% hits | AID 540358;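 active means surface receptor percent response at or below 58%, roughly 3 SD from nonfluorescent compounds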
# B2AR FAP counter – fluorescence artifact in beta-2AR agonist FAP counterscreen; shares compounds with Beta2AR agonist; Am2.2 cells, FAP fluorogen flow cytometry; stronger effect = lower value; calls only at 10 µM; 1,100 tested, under 10 active;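 active means percent response below a set limit in fluorescence channel 1 and below 50% in channel 8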
# Active calls of the source: *; i = inactive; . = no result shown. An excerpt weighted towards active compounds, which were near 1.8% of everything screened.
SMILES,Beta2AR agonist,APJ ag,CCR6 antagonist,EBI2 block,CXCR6 block,APJ antagonist,B2AR ag CP1,B2AR FAP counter
CC(Sc1nc(-c2ccccc2)cc(C(F)(F)F)n1)C(=O)N1CCOCC1 (configuration not stated),90.7*,3.6,-1.3,-2.5,1.3,-7.6,13.5*,i
CC(=O)Nc1cccc(-c2cc(N3CCN(CCO)CC3)n3nccc3n2)c1,.,.,.,-4.0,-10.1,.,.,.
COc1ccc2c(c1OC)C(=O)N1C2SC(C)(C)[C@H]1C(=O)NCC(C)C (some centres not stated),-13.4,-2.1,8.5,-7.6,-3.7,3.3,.,.
C=CCn1c(CCNC(=O)c2cccs2)nnc1SCC(=O)Nc1cccc(C(C)=O)c1,-3.0,-0.6,-2.6,-6.6,5.6,-4.7,.,.
Cc1ccc(NC(=O)C(c2ccc(Cl)cc2)N2CCCCC2)cc1 (configuration not stated),46.8*,.,12.5,6.9,2.6,.,35.8*,i
CCCCCCN1CCN(C2CN(Cc3cn(Cc4ccc(C)cc4)nn3)S(=O)(=O)C2)CC1 (configuration not stated),.,.,.,4.3,-3.8,.,.,.
Cc1ccc(NC(=O)C(c2ccc(Cl)cc2)N2CCOCC2)cc1 (configuration not stated),47.8*,-2.8,2.7,11.9,-0.1,13.4,46.5*,i
S=c1nc2ccccc2c2nc(-c3ccccc3Cl)[nH]n12,0.7,-4.1,-4.3,5.2,1.2,12.4,.,.
S=c1nc2ccccc2c2nc(-c3ccccc3)[nH]n12,2.3,-3.4,24.2,-10.0,24.7,-3.4,.,i
CCCc1nc2oc3c(NCCN(C)C)ncnc3c2c2c1CCCC2,14.4,-3.4,13.6,15.0,-4.8,24.0,129.7,i
COc1ccc(C(=O)c2c(C)c3ccccc3n2CC(O)CNC(C)C)cc1 (configuration not stated),43.6*,-1.6,2.0,-8.8,-0.8,15.3,120.2,i
Cc1cnn(-c2nc(-c3ccccc3)cc(-c3ccccc3)n2)c1,42.2*,-3.0,15.3,-12.6,8.2,-9.8,16.1*,i
Cc1ccc(NC(=S)NNC(C)(C)C)cc1,1.0,-0.5,5.4,5.0,1.3,0.9,103.5,i
COc1ccc(C(NC(C)=O)c2cc(Cl)c3cccnc3c2O)cc1 (configuration not stated),-12.9,-2.3,14.2,2.1,7.2,-4.0,.,.
Cc1ccc(OCc2cc(C(=O)NCc3ccc(OC(F)(F)F)cc3)no2)cn1,52.0*,4.6,3.6,13.4,-9.5,0.9,40.0*,i
COc1c2c(c(OC)c3ccccc13)[C@]1(OC2)O[C@H](CCO)C[C@H](O)[C@H]1O,.,.,.,-9.7,0.6,.,.,.
NC(=O)CC(NC(=O)c1ccccc1)c1ccc(N2CCN(c3ccccn3)CC2)c([N+](=O)[O-])c1 (configuration not stated),2.4,4.7,9.1,15.3,-2.9,-91.9,108.7,i
COc1ccc([C@H]2C[C@H](n3cc(COC(=O)c4ccccc4)nn3)[C@@H](O)CN2Cc2cccs2)cc1,.,.,.,7.4,7.6,.,.,.
CCOC(=O)C1CCN(C(=O)C(C)Sc2ccc(Cl)cc2)CC1 (configuration not stated),22.2,0.4,19.5,-0.3,-0.2,-3.7,.,.
CC1CCN(S(=O)(=O)c2ccc(C(=O)Nc3nnc(-c4ccco4)o3)cc2)CC1,50.7*,-8.4,27.9,5.1,4.1,4.1,96.8,i
O=C(CCn1c(=O)oc2ccc(Cl)cc21)NCCCN1CCOCC1,50.0*,-2.6,6.3,1.2,0.7,2.1,98.9,i
CN(C(=O)c1ccc(NC(=O)Cc2cccc(NC(=O)C3CCN(C(=O)C4CCCCC4)CC3)c2)cc1)C1CCCC1,54.1*,-2.9,-5.9,-2.8,-2.8,-8.5,92.4,i
O=c1oc(-c2ccccc2)c(-c2ccccc2)c2ccccc12,2.0,.,9.4,-9.2,9.3,.,.,.
O=C(c1ccc(Cl)c(Cl)c1)N1CCC(O)(CN2CCOCC2)CC1,4.0,-3.1,-2.4,27.1,-3.6,-22.9,.,.
COc1ccc(C(CCNCc2ccc(OC(C)C)cc2)c2ccccc2OC)cc1 (configuration not stated),23.5,-1.6,15.5,3.1,-10.6,-2.0,54.1*,i
SMILES,Beta2AR agonist,APJ ag,CCR6 antagonist,EBI2 block,CXCR6 block,APJ antagonist,B2AR ag CP1,B2AR FAP counter
COc1ccc(C(=O)N2CCC(C(=O)N3CCN(c4ccccc4)CC3)CC2)cc1,-7.4,-2.1,15.1,21.9,10.7,-17.4,.,.
COc1ccc(OCC(=O)Nc2ccc(NC(=O)c3cccs3)cc2)cc1,54.5*,4.3,-2.9,3.6,-10.5,-1.4,74.5,i
Clc1ccccc1CN(Cc1ccccc1)C(c1cccs1)c1nnnn1C1CCCC1 (configuration not stated),6.5,0.0,7.7,30.4,0.7,5.3,.,.
O=C(OCC(=O)N1CCCC1)c1ccccc1C(=O)c1ccccc1,4.6,-4.9,-3.3,-17.2,8.8,8.5,118.5,i
Nc1cc2c(cc1Cl)-c1ccc(Cl)cc1C2,.,.,-4.0,-12.9,-2.4,.,.,.
CCOC(=O)CSc1nnc(CNc2ccc(Cl)cc2)n1-c1ccccc1,107.9*,2.4,9.1,1.0,6.6,0.7,99.3,i
Cc1ccc(-n2c3nc(=O)[nH]c(=O)c-3cc3cc([N+](=O)[O-])ccc32)cc1,51.4*,8.2,-3.4,-9.1,-8.3,-28.6,107.8,i
COc1ccc(-n2ccnc(SCC(=O)NC3CCCCC3)c2=O)cc1,92.7*,-7.2,-1.4,0.3,7.3,10.7,103.3,i
Cc1cccc(C)c1NC(=O)CN1CCN(CCCC(c2ccc(F)cc2)c2ccc(F)cc2)CC1,20.1,2.2,25.5,20.1,-4.1,19.6,104.0,i
COc1ccc(C(=O)CSc2nc3ccccc3n2CC(=O)c2ccccc2)cc1,11.0,-2.1,10.0,8.2,7.2,13.3,.,.
CC(=O)N1c2ccccc2S(=O)(=O)c2c1ccc1ccccc21,0.7,.,11.0,3.8,-1.5,.,.,.
CCC(NC(C)C)C(O)c1ccc(O)c(O)c1 (configuration not stated),19.5,7.3,4.5,-9.9,-3.8,-10.3,42.3*,i
CCC(=O)NCCc1c[nH]c2ccccc12,2.4,-0.8,16.9,-6.0,-8.3,5.8,.,.
CC(=O)N1CCN(Cc2nc3cc(Cl)ccc3c(=O)[nH]2)CC1,-2.8,-1.1,6.6,-6.2,-6.6,2.4,.,.
